Experimental data from the EternaBench riboswitch data.

Test system: MS2 coat protein
Assay: apparent Kd, MS2 coat protein; higher = weaker binding; RNA-MaP array; FMN 200 µM where present
Summary of the method: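 SNAP-549-labelled MS2 coat protein, doubled from 0.7 or 1.5 nM to 3 µM, was titrated over designs transcribed by stalled E. coli RNA polymerase on Illumina sequencing-chip clusters. Titrations were run without and then with constant ligand in 100 mM Tris-HCl pH 7.5, 80 mM KCl, 4 mM MgCl2, BSA, DTT, yeast tRNA and Tween-20. The apparent Kd is the median of filtered per-cluster fits to green signal normalised to red-channel RNA signal and control-cluster median Fmax.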

[1] = designed as: OFF switch for flavin mononucleotide, no ligand
[2] = ligand present: flavin mononucleotide, designed as: OFF switch for flavin mononucleotide
[3] = designed as: ON switch for flavin mononucleotide, no ligand
[4] = ligand present: flavin mononucleotide, designed as: ON switch for flavin mononucleotide

Sequence	apparent Kd [1] [nM]	apparent Kd [2] [nM]	apparent Kd [3] [nM]	apparent Kd [4] [nM]
UGAUCUUGAGUCAGGAUAUGCUGGUAUUUUUACCAGCAGAAGGGACAUGAGGAUCACCCAUGUUCUCACUUUUU	10.1	13.4	–	–
UGCACCAACGAGAAGGCACAGAUCCAGCUCUUGACAUGAGGAUCACCCAUGUGAGGAUAUCGUAGGUGCGAAUUGGGACAAUCU	11	98.2	–	–
UGCACCAACGAGAAGGCACAGAUCCAGCUCUUGACAUGAGGAUCACCCAUGUGAGGAUAUCGUAGGUGCGAUUUGGGACAAUCU	11	91.8	–	–
UGCAGACAUGAGGAUCACCCAUGUCAGGAUAUUGGACUAUGCAAUGUAUUGUUAGUACCAAGAAGGGACCCGUC	31.8	27.2	–	–
UGCAGACGAGGAUAUGAUGUCAUAGACAUGAGGAUCACCCAUGUGAUCAAUUAAUUAAGAUCAGAAGGCGUCUGCA	315	218	–	–
UGCAUGGUAGGAUAUACGGAACAUUAGGGUUUGUUAUGUGGACAUGAGGAUCACCCAUGUAGAAGGGCCGUGCU	45.9	72.3	–	–
UGCAUGUAAGGAUAUGCAACCGGCGCUCAUUCGCCGGUCAAGCAGAAGGUACAUGAGGAUCACCCAUGUGUCCG	31.3	139	–	–
UGCAUGUAAGGAUAUGCACUGCGCGAGCCUGACUCGCAAAGGCAGAAGGUACAUGAGGAUCACCCAUGUGAGAA	72.6	64.6	–	–
UGCCAAGCAGGAUAUGCACGUAAUAACAUGAGGAUCACCCAUGUGACCGAUUUAUAUUCUGCAGAAGGGCUUGGUU	138	242	–	–
UGCCGGAGCAGAGGAUAUUACAUGAGGAUCACCCAUGUAUGAACCAAUAGCUGGAAACAGCAAUGUAAGAAGGCUGCUCCGACA	13.4	144	–	–
UGCCGUAGAGGAUAUACAUUGAAUUAGAUUCAUGUAAAACUACAUGAGGAUCACCCAUGUAGAAGGCUAUGGCU	16.6	24.5	–	–
UGCGUACAAGCAAACAUGAGGAUCACCCAUGUGGUCUCAUGCGAGGAUAUCGGGAAGGAGGAUUCCGAGAAGGUGCGGUGAGCC	–	–	116	27.9
UGGACCGAGCUGUCGGUUGACUCGAAGGAUAUGACAUGAGGAUCACCCAUGUGGGAUCUAAAUUGUCAGAAGGUUGGUUCUGGG	641	276	–	–
UGGACGACCCGAGGAUAUCAAAGGCCCGGGUAAGUUCCUCAGACAUGAGGAUCACCCAUGUUAAAUGAGAAGGCGGGUAGCCGA	203	268	–	–
UGGAUCAUCGGAGGAUAUCAUGUAUAUACAUGAGGAUCACCCAUGUCGUACGAGAGUACGGAGAUUGAGAAGGCCGAUGAUCCU	–	–	38.8	14.9
UGGAUGGUAUGAGGAUAUGCGCGCGAAACGCGCGCAGAAGGCAUGUCAAUAGACAUGAGGAUCACCCAUGUACUAUCCAUCCAC	–	–	121	9.41
UGGCAAGUAGGAUAUUGGGUGUGGGACAUGAGGAUCACCCAUGUGAUCACUCAAUCUCUCCGAGAAGGGCUAAGAA	14	15.4	–	–
UGGGACGUGGGAGGAUAUCGGCCUGUAACAGUACGAGAAGGCCCAGUCCAAUAACAGACGGACAUGAGGAUCACCCAUGUCUCA	–	–	43.2	14.3
UGGUACAACGGAGGAUAUCAUGUAAAUACAUGAGGAUCACCCAUGUCGUACGAGAGUACGGAGAUUGAGAAGGCCGUUGUACCU	–	–	25.7	16.1
UGGUACAUCGGAGGAUAUCAUGUAGAUACAUGAGGAUCACCCAUGUCGAUGGAGACAUCGGAGAUUGAGAAGGCCGAUGUACCU	–	–	612	31.7
UGGUACAUGGGAGGAUAUCCUCAAGAGACAUGAGGAUCACCCAUGUAUUAUAAGCCUAAUGGCAUGGAGAAGGCCCAUGUACCU	–	–	467	49
UGGUACAUGGGAGGAUAUGGGUUGAUAACAUGAGGAUCACCCAUGUUAAAUAUGCCGAGAGGCAACUAGAAGGCCCAUGUACCU	–	–	482	38.2
UGGUACAUGGGAGGAUAUGGGUUGAUAACAUGAGGAUCACCCAUGUUAAAUAUGCCUAGUGGCAACUAGAAGGCCCAUGUACCU	–	–	317	51
UGGUACAUGGGAGGAUAUGGGUUGAUAACAUGAGGAUCACCCAUGUUAAAUGCCGAAAGGCAAAACUAGAAGGCCCAUGUACCU	–	–	257	24.5
UGGUACUACGGAGGAUAUGGGAAGAUACAUGAGGAUCACCCAUGUUUAAGAAUGCCGAGAGGCAACUAGAAGGCCCUAGUACCU	–	–	401	25.2
UGGUACUAGGAAGGAUAUGGGAAGAUACAUGAGGAUCACCCAUGUUUAAGAAUGCCGAGAGGCAACUAGAAGGCCCUAGUACCU	–	–	596	135
UGGUACUAGGGAGGAUAUGGGAAGAUACAUGAGGAUCACCCAUGUUUAAGAAUGCCGAGACGCAACUAGAAGGCCCUAGUACCU	–	–	354	20.9
UGGUACUAGGGAGGAUAUGGGAAGAUACAUGAGGAUCACCCAUGUUUAAGAAUGCCGAGAGGCUACUAGAAGGCCCUAGUACCU	–	–	268	9.69

Sequence	apparent Kd [1] [nM]	apparent Kd [2] [nM]	apparent Kd [3] [nM]	apparent Kd [4] [nM]
UGGUACUAGGGAGGAUAUGGGAAGAUACAUGAGGAUCACCCAUGUUUAAGAAUGCGGAGAGGCAACUAGAAGGCCCUAGUACCU	–	–	351	18.9
UGGUACUAGGGAGGAUAUUGGAAGAUACAUGAGGAUCACCCAUGUUUAAGAAUGCCGAGAGGCAACUAGAAGGCCCUAGUACCU	–	–	8.37	5.09
UGGUCGCGAGGAUAUACAUGAGGAUCACCCAUGUUUGAGCGCCAUCCGUUCGGCUCGUGUAGAAGGUGCACACA	21.9	19.9	–	–
UGGUGAAGUGUAGGAUAUGGAGGUGGGUUUUGGCCAGAAGGACAUGAGGAUCACCCAUGUGGUAGAGGGUUGGUGGUGGCUCGU	23.9	21.4	–	–
UGGUUUAGUGUUAGGAUAUAAUCCGAAGUCAGCGAUUAGAAGGAACAUGAGGAUCACCCAUGUUUUAGAUAACC	16	16.9	–	–
UGUACGGACAUGAGGAUCACCCAUGUAACCAAGCAGUUGGUACAGGAUAUCGCUUAGUGACUGAGCGAGAAGGGUGGUUCUGCA	–	–	45.2	62.6
UGUAUGGACAGAGGAUAUACAGAUAGGAUCUACUAUCAAACAAUCCUCACAUGAGGAUCACCCAUGUAGAAGGCUGUCCAUACU	105	809	–	–
UGUAUGGACAGAGGAUAUACAGAUAGGAUCUACUAUCAAACAUUCCUGACAUGAGGAUCACCCAUGUAGAAGGCUGUCCAUACU	21.1	79.2	–	–
UGUCAAGCAGGAUAUGCACGUAAUAACAUGAGGAUCACCCAUGUGACCGAUUUAUAUUCUGCAGAAGGGCUUGGUU	37.8	140	–	–
UGUCGGAGCAGAGGAUAUACAUGAGGAUCACCCAUGUAAUAAAGUGAAGCCUGGAAACAGGCAAUGUAGAAGGUUGCUCCGACA	7.2	31.5	–	–
UGUCGGAGCAGAGGAUAUGACAUGAGGAUCACCCAUGUAUGAACCAAUAGCUGGAAACAGCAAUGUAAGAAGGCUGCUCCGACA	5.98	6.79	–	–
UGUCGGAGCAGAGGAUAUUACAUGAGGAUCACCCAUGUAGGUACCAAUAGCUGGAAACAGCAAUGUAAGAAGGCUGCUCCGACA	280	408	–	–
UGUCGGAGCAGAGGAUAUUACAUGAGGAUCACCCAUGUAUGAACCAAUAGCUGGAAACAGCAAUGUAAGAAGGCUGCACCGACA	12.6	178	–	–
UGUCGGAGCAGAGGAUAUUACAUGAGGAUCACCCAUGUAUGAACCAAUAGCUGGAAACAGCAAUGUAAGAAGGCUGCUCCGAAA	12.3	176	–	–
UGUCGGAGCAGAGGAUAUUACAUGAGGAUCACCCAUGUAUGAACCAAUAGCUGGAAACAGCAAUGUAAGAAGGCUGCUCCGCCA	11.8	187	–	–
UGUCGGAGCAGAGGAUAUUACAUGAGGAUCACCCAUGUAUGAACCAAUAGCUGGAAACAGCAAUGUAAGAAGGCUGCUCUGACA	11.5	150	–	–
UGUCGGAGCAGAGGAUAUUACAUGAGGAUCACCCAUGUAUGAACCAAUAGCUGGAAACAGCAAUGUAAGAAGGCUGCUGCGACA	12.8	182	–	–
UGUCGGAGCAGAGGAUAUUACAUGAGGAUCACCCAUGUAUGAACCAAUAGCUGGCAACAGCAAUGUAAGAAGGCUGCUCCGACA	12.8	168	–	–
UGUCGGAGCAGAGGAUAUUACAUGAGGAUCACCCAUGUAUGAACGAAUAGCUGGAAACAGCAAUGUAAGAAGGCUGCUCCGACA	6	10.4	–	–
UGUCGGAGCAGAGGAUAUUACAUGAGGAUCACCCAUGUAUGCACCAAUAGCUGGAAACAGCAAUGUAAGAAGGCUGCUCCGACA	5.38	15.2	–	–
UGUCGGAGCAGAGGAUAUUACAUGAGGAUCACCCAUGUGGAAGAACCAAGCUGGAAACAGCAAUGUAAGAAGGCUGCUCCGACA	1010	467	–	–
UGUCGGAUGUAGAAGGGUAGUACAUGAGGAUCACCCAUGUUAACAUGGAAUACAGGAUAUGCGUAUAGUUUUUAUUAAAUUAUA	108	44.3	–	–
UGUCUAUUUGAAGGAUAUCUAAGCAUAAACCAGAGAGAAGGUCAAUUAUACAUGAGGAUCACCCAUGUUGAGAUUAAUGGGUUA	27.1	40.3	–	–
UGUCUGAUCUAAUAACAUGAGGAUCACCCAUGUGUUCACAACUAGGAUAUCGAUUGUUAAGACGUCGAGAAGGAGUAUACAUUA	39	53.5	–	–
UGUGAACAUGAGGAUCACCCAUGUGAGGAUAUACGAGCGUGAGAAAGAUAAAACGAGCGUAGAAGGCACAAGAA	75.1	102	–	–
UGUGAGUUGAUGUUAGAUAGGAGAACAUGAGGAUCACCCAUGUAGGAUAUUCAAAGACGAAGAUAGAAGAAGGACAUAGGUAUC	24.8	66.2	–	–
UGUGAGUUGAUGUUAGAUAGGAGUACAUGAGGAUCACCCAUGUAGGAUAUUCAAAGACGAAGAUAGAAGAAGGACAUAGGUUUC	21.4	18.1	–	–
